Values after ≈ are worked out from the molar mass of the structure shown. Active and inactive are the calls of the source. No cut-off for these calls is given here.
Columns and labels:
Staphylococcus aureus [1] = assay: Antibacterial activity against Staphylococcus aureus; type: functional
In short: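 CLSI broth microdilution: log-phase bacteria added to 2-fold serial dilutions (64 to 0.125 µg/mL) in cation-adjusted Mueller-Hinton broth, incubated aerobically 24 h at 37 °C. MIC read by turbidity as the last well showing no growth.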

Bacillus subtilis [2] = assay: Antibacterial activity against Bacillus subtilis ATCC 9372 after 24 hrs by broth microdilution based CLSI method; type: functional; details: ATCC 9372, 24 h
Bacillus pumilus = assay: Antibacterial activity against Bacillus pumilus CMCC63202 after 24 hrs by broth microdilution based CLSI method; type: functional; details: CMCC63202, 24 h
Staphylococcus aureus [3] = assay: Antibacterial activity against Staphylococcus aureus ATCC 25923 after 24 hrs by broth microdilution based CLSI method; type: functional; details: ATCC 25923, 24 h
Staphylococcus aureus [4] = assay: Antibacterial activity against methicillin-resistant Staphylococcus aureus ATCC 43300 after 24 hrs by broth microdilution based CLSI method; type: functional; details: ATCC 43300, 24 h
Staphylococcus aureus [5] = assay: Antibacterial activity against clinical isolate of penicillin-resistant Staphylococcus aureus after 24 hrs by broth microdilution based CLSI method; type: functional
Escherichia coli = assay: Antibacterial activity against Escherichia coli ATCC 25922 after 24 hrs by broth microdilution based CLSI method; type: functional; details: ATCC 25922, 24 h
Pseudomonas aeruginosa = assay: Antibacterial activity against Pseudomonas aeruginosa ATCC 27853 after 24 hrs by broth microdilution based CLSI method; type: functional; details: ATCC 27853, 24 h
HeLa = assay: Cytotoxicity in human HeLa cells assessed as reduction in cell viability after 36 hrs by MTT assay; type: cell-based
In short: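 HeLa cells seeded at 10⁴ cells/well and left overnight, then exposed to compound for 36 h. MTT (5 mg/mL solution) added for 4 h at 37 °C, medium replaced by DMSO for 10 min, absorbance read at 570 nm.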

[6] = biological target: T1, Cell division protein FtsZ (Bacillus subtilis (strain 168)) (UniProt P17865); assay: Induction of Bacillus subtilis FtsZ polymerization at 10 ug/ml in presence of GTP by microtiter plate-based light-scattering assay
T1 sequence (whole entry): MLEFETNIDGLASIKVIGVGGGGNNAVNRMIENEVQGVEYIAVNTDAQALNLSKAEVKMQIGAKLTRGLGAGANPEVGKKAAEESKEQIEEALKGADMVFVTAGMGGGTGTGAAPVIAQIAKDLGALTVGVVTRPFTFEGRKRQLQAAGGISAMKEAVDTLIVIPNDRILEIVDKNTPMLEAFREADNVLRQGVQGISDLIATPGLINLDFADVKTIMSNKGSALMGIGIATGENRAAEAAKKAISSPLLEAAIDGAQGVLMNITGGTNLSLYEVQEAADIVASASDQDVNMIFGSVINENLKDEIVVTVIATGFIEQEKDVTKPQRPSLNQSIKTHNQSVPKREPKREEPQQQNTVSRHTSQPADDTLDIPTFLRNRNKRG
In short: (§1)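 Recombinant purified B. subtilis FtsZ (5 µM) with 1 mM GTP in 50 mM MES, 50 mM KCl, 2 mM magnesium acetate, compound 0–10 µg/mL. Polymerization followed as light scattering (A340) continuously at 25 °C for 30 min. DMSO vehicle and a non-FtsZ control were included.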

Bacillus subtilis [7] = assay: Potency index, ratio of PC190723 MIC to test compound MIC for antibacterial activity against Bacillus subtilis ATCC 9372 after 24 hrs by broth microdilution based CLSI method
[8] = biological target: T1, Cell division protein FtsZ (Bacillus subtilis (strain 168)); assay: Induction of Bacillus subtilis FtsZ polymerization in presence of GTP by microtiter plate-based light-scattering assay; in short: as §1
Staphylococcus aureus [9] = assay: Bactericidal activity against Staphylococcus aureus ATCC 25923 incubated for 24 hrs followed by plating onto tryptic soy agar plates and further incubated for 24 hrs by broth microdilution based CLSI method; type: functional; details: ATCC 25923, 24 h
Staphylococcus aureus [10] = assay: Selectivity ratio of MBC for Staphylococcus aureus ATCC 25923 to MIC for Staphylococcus aureus ATCC 25923; type: functional

Row | Compound | MIC (Staphylococcus aureus [1]) | MIC (Bacillus subtilis [2]) | MIC (Bacillus pumilus) | MIC (Staphylococcus aureus [3]) | MIC (Staphylococcus aureus [4]) | MIC (Staphylococcus aureus [5]) | MIC (Escherichia coli) | MIC (Pseudomonas aeruginosa) | IC50 (HeLa) | Activity [6] | Ratio (Bacillus subtilis [7]) | Activity [8] | MBC (Staphylococcus aureus [9]) | Ratio (Staphylococcus aureus [10])
1 | NC(=O)c1c(F)ccc(OCc2ccccc2)c1F | 32 µg/mL (≈ 122 µM) |  |  |  |  |  |  |  |  |  |  |  |  | 
2 | CC(C)(C)c1ccc(-c2ccc(CNC(=N)N)cc2)cc1 | 1 µg/mL (≈ 3.55 µM) |  |  |  |  |  |  |  |  |  |  |  |  | 
3 | CC(C)(C)c1ccc(-c2cc(COc3ccc(F)c(C(N)=O)c3F)on2)cc1 |  | 0.03 µg/mL (≈ 0.0776 µM) | 0.25 µg/mL (≈ 0.647 µM) | 8 µg/mL (≈ 20.7 µM) | 4 µg/mL (≈ 10.4 µM) | 8 µg/mL (≈ 20.7 µM) | > 64 µg/mL | > 64 µg/mL | > 128 µg/mL | inactive | >16 |  |  | 
4 | NC(=O)c1c(F)ccc(OCc2cc(-c3ccccc3)no2)c1F |  | 64 µg/mL (≈ 194 µM) | > 64 µg/mL | > 64 µg/mL | > 64 µg/mL | > 64 µg/mL | > 64 µg/mL | > 64 µg/mL |  |  |  |  |  | 
5 | CCCCC(CC)COc1ccc(F)c(C(N)=O)c1F (configuration not stated) | 4 µg/mL (≈ 14 µM) |  |  |  |  |  |  |  |  |  |  |  |  | 
6 | NC(=O)c1c(F)ccc(OCc2noc(-c3ccc(Cl)cc3)c2Br)c1F |  | > 64 µg/mL | > 64 µg/mL | > 64 µg/mL | > 64 µg/mL | > 64 µg/mL | > 64 µg/mL | > 64 µg/mL |  |  |  |  |  | 
7 | NC(=O)c1c(F)ccc(OCc2cc(-c3ccc(-c4ccccc4)cc3)no2)c1F |  | > 64 µg/mL | > 64 µg/mL | > 64 µg/mL | > 64 µg/mL | > 64 µg/mL | > 64 µg/mL | > 64 µg/mL |  |  |  |  |  | 
8 | COc1ccc(-c2cc(COc3ccc(F)c(C(N)=O)c3F)on2)cc1 |  | 3 µg/mL (≈ 8.33 µM) | > 64 µg/mL | 64 µg/mL (≈ 178 µM) | 4 µg/mL (≈ 11.1 µM) | > 64 µg/mL | > 64 µg/mL | > 64 µg/mL |  |  |  |  |  | 
9 | CC(C)=Cc1cc(COc2ccc(F)c(C(N)=O)c2F)on1 |  | 32 µg/mL (≈ 104 µM) | > 64 µg/mL | > 64 µg/mL | > 64 µg/mL | > 64 µg/mL | > 64 µg/mL | > 64 µg/mL |  |  |  |  |  | 
10 | CCCOc1cccc(-c2cc(COc3ccc(F)c(C(N)=O)c3F)on2)c1 |  | 64 µg/mL (≈ 165 µM) | > 64 µg/mL | > 64 µg/mL | > 64 µg/mL | > 64 µg/mL | > 64 µg/mL | > 64 µg/mL |  |  |  |  |  | 
11 | COc1cccc(-c2cc(COc3ccc(F)c(C(N)=O)c3F)no2)c1 |  | 64 µg/mL (≈ 178 µM) | > 64 µg/mL | > 64 µg/mL | > 64 µg/mL | > 64 µg/mL | > 64 µg/mL | > 64 µg/mL |  |  |  |  |  | 
12 | NC(=O)c1c(F)ccc(OCc2cc(-c3ccc(-c4cccc5ccccc45)cc3)no2)c1F |  | > 64 µg/mL | > 64 µg/mL | > 64 µg/mL | > 64 µg/mL | > 64 µg/mL | > 64 µg/mL | > 64 µg/mL |  |  |  |  |  | 
13 | NC(=O)c1c(F)ccc(OCc2cc(-c3ccc(Cl)c(Cl)c3)no2)c1F |  | 64 µg/mL (≈ 160 µM) | > 64 µg/mL | > 64 µg/mL | > 64 µg/mL | > 64 µg/mL | > 64 µg/mL | > 64 µg/mL |  |  |  |  |  | 
14 | NC(=O)c1c(F)ccc(OCc2cc(-c3ccc(Br)cc3)no2)c1F |  | 1 µg/mL (≈ 2.44 µM) | > 64 µg/mL | > 64 µg/mL | > 64 µg/mL | > 64 µg/mL | > 64 µg/mL | > 64 µg/mL |  |  |  |  |  | 
15 | O=C(O)c1cn(C2CC2)c2cc(N3CCNCC3)c(F)cc2c1=O |  |  |  |  |  |  |  |  |  |  |  | inactive |  | 
16 | NC(=O)c1c(F)ccc(OCc2cc(-c3ccc(Cl)cc3Cl)on2)c1F |  | 0.5 µg/mL (≈ 1.25 µM) | 8 µg/mL (≈ 20 µM) | > 64 µg/mL | > 64 µg/mL | > 64 µg/mL | > 64 µg/mL | > 64 µg/mL |  |  |  |  |  | 
17 | CC[C@H]1OC(=O)[C@H](C)[C@@H](O[C@H]2C[C@@](C)(OC)[C@@H](O)[C@H](C)O2)[C@H](C)[C@@H](O[C@@H]2O[C@H](C)C[C@H](N(C)C)[C@H]2O)[C@](C)(OC)C[C@@H](C)C(=O)[C@H](C)[C@@H](O)[C@]1(C)O [CLARITHROMYCIN] |  |  |  | 0.125 µg/mL (≈ 0.167 µM) |  |  |  |  |  |  |  |  | 4 µg/mL (≈ 5.35 µM) | 32
18 | CCCCc1ccc(-c2cc(COc3ccc(F)c(C(N)=O)c3F)on2)cc1 |  | 0.03 µg/mL (≈ 0.0776 µM) | 0.25 µg/mL (≈ 0.647 µM) | > 64 µg/mL | 2 µg/mL (≈ 5.18 µM) | > 64 µg/mL | > 64 µg/mL | > 64 µg/mL |  |  | >16 |  |  | 
19 | COc1ccc(-c2cc(COc3ccc(F)c(C(N)=O)c3F)no2)cc1 |  | 64 µg/mL (≈ 178 µM) | > 64 µg/mL | > 64 µg/mL | > 64 µg/mL | > 64 µg/mL | > 64 µg/mL | > 64 µg/mL |  |  |  |  |  | 
20 | NC(=O)c1c(F)ccc(OCc2nc3cc(Cl)cnc3s2)c1F | 1 µg/mL (≈ 2.81 µM) | 0.5 µg/mL (≈ 1.41 µM) | 0.5 µg/mL (≈ 1.41 µM) | 1 µg/mL (≈ 2.81 µM) | 1 µg/mL (≈ 2.81 µM) | 1 µg/mL (≈ 2.81 µM) | > 64 µg/mL | > 64 µg/mL |  |  |  |  |  | 
21 | CCCOc1ccc(-c2cc(COc3ccc(F)c(C(N)=O)c3F)no2)cc1 |  | > 64 µg/mL | > 64 µg/mL | > 64 µg/mL | > 64 µg/mL | > 64 µg/mL | > 64 µg/mL | > 64 µg/mL |  |  |  |  |  | 
22 | Nc1nonc1C(=O)N/N=C/c1cc(Cl)cc(Cl)c1O | 16 µg/mL (≈ 50.6 µM) |  |  |  |  |  |  |  |  |  |  |  |  | 
23 | Cc1cccc(-c2cc(COc3ccc(F)c(C(N)=O)c3F)no2)c1 |  | 32 µg/mL (≈ 92.9 µM) | > 64 µg/mL | > 64 µg/mL | > 64 µg/mL | > 64 µg/mL | > 64 µg/mL | > 64 µg/mL |  |  |  |  |  | 
24 | COc1cccc(-c2cc(COc3ccc(F)c(C(N)=O)c3F)on2)c1 |  | 64 µg/mL (≈ 178 µM) | > 64 µg/mL | > 64 µg/mL | > 64 µg/mL | > 64 µg/mL | > 64 µg/mL | > 64 µg/mL |  |  |  |  |  | 
25 | Cc1cc(C(C)(C)C)cc(C)c1-c1cc(COc2ccc(F)c(C(N)=O)c2F)no1 |  | > 64 µg/mL | 0.06 µg/mL (≈ 0.145 µM) | 1 µg/mL (≈ 2.41 µM) | 2 µg/mL (≈ 4.83 µM) | 2 µg/mL (≈ 4.83 µM) | > 64 µg/mL | > 64 µg/mL | > 128 µg/mL |  |  |  |  | 
26 | CCOc1cccc(-c2cc(COc3ccc(F)c(C(N)=O)c3F)on2)c1 |  | 2 µg/mL (≈ 5.34 µM) | 16 µg/mL (≈ 42.7 µM) | > 64 µg/mL | > 64 µg/mL | > 64 µg/mL | > 64 µg/mL | > 64 µg/mL |  |  |  |  |  | 
27 | NC(=O)c1c(F)ccc(OCc2cc(-c3ccco3)no2)c1F |  | 32 µg/mL (≈ 99.9 µM) | > 64 µg/mL | > 64 µg/mL | > 64 µg/mL | > 64 µg/mL | > 64 µg/mL | > 64 µg/mL |  |  |  |  |  | 
28 | CCCCOc1cccc(-c2cc(COc3ccc(F)c(C(N)=O)c3F)on2)c1 |  | 64 µg/mL (≈ 159 µM) | > 64 µg/mL | > 64 µg/mL | > 64 µg/mL | > 64 µg/mL | > 64 µg/mL | > 64 µg/mL |  |  |  |  |  | 
29 | NC(=O)c1c(F)ccc(OCc2cc(-c3cccc(Cl)c3)no2)c1F |  | 8 µg/mL (≈ 21.9 µM) | > 64 µg/mL | > 64 µg/mL | > 64 µg/mL | > 64 µg/mL | > 64 µg/mL | > 64 µg/mL |  |  |  |  |  | 
30 | NC(=O)c1c(F)ccc(OCc2cc(/C=C/c3ccccc3)no2)c1F |  | 8 µg/mL (≈ 22.5 µM) | > 64 µg/mL | > 64 µg/mL | > 64 µg/mL | > 64 µg/mL | > 64 µg/mL | > 64 µg/mL |  |  |  |  |  | 
